pIC50: −log10 of the molar value.
How the values were obtained:
[1] = target: T1, Polyunsaturated fatty acid 5-lipoxygenase (Homo sapiens) (UniProt P09917); assay: Potency index, ratio of IC50 for human 5-LOX by intact cell based assay to IC50 for human 5-LOX by cell free assay
T1 sequence (whole entry): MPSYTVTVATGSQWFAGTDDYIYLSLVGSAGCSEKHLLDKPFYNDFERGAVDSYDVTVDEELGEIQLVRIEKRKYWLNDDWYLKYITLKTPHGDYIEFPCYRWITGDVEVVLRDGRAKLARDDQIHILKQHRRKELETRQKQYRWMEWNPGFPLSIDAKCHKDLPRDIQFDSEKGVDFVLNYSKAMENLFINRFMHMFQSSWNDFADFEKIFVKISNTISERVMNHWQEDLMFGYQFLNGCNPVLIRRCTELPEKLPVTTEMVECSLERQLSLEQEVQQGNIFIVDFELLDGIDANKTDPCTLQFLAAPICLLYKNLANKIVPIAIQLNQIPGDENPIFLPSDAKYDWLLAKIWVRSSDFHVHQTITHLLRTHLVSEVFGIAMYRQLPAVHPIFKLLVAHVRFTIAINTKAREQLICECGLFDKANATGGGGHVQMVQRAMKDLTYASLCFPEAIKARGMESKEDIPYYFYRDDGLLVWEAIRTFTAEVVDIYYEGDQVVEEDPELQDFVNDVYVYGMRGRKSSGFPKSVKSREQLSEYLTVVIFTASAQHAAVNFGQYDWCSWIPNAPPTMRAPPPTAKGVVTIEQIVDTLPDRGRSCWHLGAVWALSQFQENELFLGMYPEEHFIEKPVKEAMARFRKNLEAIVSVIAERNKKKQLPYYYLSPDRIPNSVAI

[2] = target: T2, Polyunsaturated fatty acid 5-lipoxygenase (Homo sapiens, UniProt P09917); assay: Inhibition of 5-LOX in A23187-stimulated human blood PMNL assessed as reduction in lipoxygenase products formation in presence of arachidonic acid pre-incubated for 15 mins followed by stimulation with A23187 for 10 mins by RP-HPLC based cell based assay
T2 sequence (P09917 whole entry): T1 sequence (whole entry)
In short: (§1)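 Human PMNL (5 × 10⁶ in 1 ml PBS pH 7.4, 1 mg/ml glucose, 1 mM CaCl₂), preincubated 15 min at 37 °C with compound or 0.1% DMSO, then stimulated 10 min at 37 °C with A23187, with or without AA. 5-LO products measured. Values are mean ± S.E. of 3–4 independent experiments. IC₅₀ read graphically from 4–5 concentrations.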

[3] = target: T2, Polyunsaturated fatty acid 5-lipoxygenase; assay: Inhibition of human 5-LOX by intact cell based assay
[4] = target: T2, Polyunsaturated fatty acid 5-lipoxygenase; assay: Inhibition of 5-LOX in A23187-stimulated human blood PMNL assessed as reduction in lipoxygenase products formation pre-incubated for 15 mins followed by stimulation with A23187 for 10 mins by RP-HPLC based cell based assay; in short: as §1
[5] = target: T3, Polyunsaturated fatty acid lipoxygenase ALOX12 (Homo sapiens) (UniProt P18054); assay: Inhibition of 12-LOX in human blood PMNL assessed as remaining activity by measuring 12-HETE synthesis at 10 uM
T3 sequence (whole entry): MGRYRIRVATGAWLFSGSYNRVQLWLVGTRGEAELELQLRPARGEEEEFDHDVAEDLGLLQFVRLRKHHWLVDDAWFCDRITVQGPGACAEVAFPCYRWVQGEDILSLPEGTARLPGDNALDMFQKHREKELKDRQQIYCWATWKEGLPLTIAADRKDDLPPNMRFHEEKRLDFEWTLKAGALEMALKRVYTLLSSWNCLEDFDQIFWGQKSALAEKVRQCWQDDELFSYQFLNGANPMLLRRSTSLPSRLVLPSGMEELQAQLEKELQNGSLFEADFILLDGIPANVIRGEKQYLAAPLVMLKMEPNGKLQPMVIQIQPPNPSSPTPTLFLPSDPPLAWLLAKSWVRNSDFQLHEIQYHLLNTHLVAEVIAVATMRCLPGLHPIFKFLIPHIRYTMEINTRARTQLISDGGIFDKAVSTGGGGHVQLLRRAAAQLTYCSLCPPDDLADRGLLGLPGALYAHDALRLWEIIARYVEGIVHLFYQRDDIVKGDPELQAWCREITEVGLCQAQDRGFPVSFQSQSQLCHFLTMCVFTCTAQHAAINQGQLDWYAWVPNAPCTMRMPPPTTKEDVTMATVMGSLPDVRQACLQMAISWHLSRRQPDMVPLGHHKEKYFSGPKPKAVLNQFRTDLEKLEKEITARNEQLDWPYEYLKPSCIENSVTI
In short: (§2)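 PMNL isolated from heparinized blood of fasted healthy donors by dextran sedimentation and Nycoprep centrifugation, with hypotonic lysis of erythrocytes. Cells at 5 × 10⁶ in 1 ml PBS pH 7.4 with 1 mg/ml glucose and 1 mM CaCl₂, preincubated 15 min at 37 °C with compound or 0.1% DMSO vehicle, then stimulated 10 min at 37 °C. 12-HETE or 15-HETE formation measured.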

[6] = target: T2, Polyunsaturated fatty acid 5-lipoxygenase; assay: Inhibition of human recombinant 5-LOX expressed in Escherichia coli BL21 incubated for 10 mins in presence of arachidonic acid by RP-HPLC based cell-free assay
In short: (§3)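 Recombinant human 5-LO, semi-purified from a 40,000 × g lysate supernatant on ATP-agarose, diluted in ice-cold PBS with 1 mM EDTA and 1 mM ATP. Preincubated 10 min at 4 °C with compound or 0.1% DMSO, warmed 30 s at 37 °C, then started with 2 mM CaCl₂ plus 20 µM AA. Reaction 10 min at 37 °C, stopped with cold methanol, products by RP-HPLC. IC₅₀ from 4–5 concentrations.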

[7] = target: T2, Polyunsaturated fatty acid 5-lipoxygenase; assay: Inhibition of human 5-LOX by cell free assay
[8] = target: T4, Polyunsaturated fatty acid lipoxygenase ALOX15 (Homo sapiens) (UniProt P16050); assay: Inhibition of 15-LOX-1 in human blood PMNL assessed as remaining activity by measuring 15-HETE synthesis at 10 uM; in short: as §2
T4 sequence (whole entry): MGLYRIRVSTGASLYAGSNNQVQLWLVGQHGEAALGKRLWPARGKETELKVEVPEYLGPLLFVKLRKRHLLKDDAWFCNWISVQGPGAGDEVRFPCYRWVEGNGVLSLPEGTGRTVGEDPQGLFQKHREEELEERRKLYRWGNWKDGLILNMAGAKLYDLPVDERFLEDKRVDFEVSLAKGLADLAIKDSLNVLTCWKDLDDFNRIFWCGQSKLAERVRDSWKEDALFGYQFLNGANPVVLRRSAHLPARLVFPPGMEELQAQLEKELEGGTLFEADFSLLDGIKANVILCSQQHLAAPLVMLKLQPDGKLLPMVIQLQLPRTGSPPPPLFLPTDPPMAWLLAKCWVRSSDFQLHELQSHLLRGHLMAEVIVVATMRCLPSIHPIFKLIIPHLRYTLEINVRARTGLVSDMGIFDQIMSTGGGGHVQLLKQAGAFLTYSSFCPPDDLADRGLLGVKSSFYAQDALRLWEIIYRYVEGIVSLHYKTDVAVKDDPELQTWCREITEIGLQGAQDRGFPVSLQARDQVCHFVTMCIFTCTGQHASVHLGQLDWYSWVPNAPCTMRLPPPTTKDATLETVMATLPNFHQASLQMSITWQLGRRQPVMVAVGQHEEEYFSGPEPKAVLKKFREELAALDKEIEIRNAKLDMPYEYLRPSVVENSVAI

[9] = target: T1, Polyunsaturated fatty acid 5-lipoxygenase (Homo sapiens); assay: Inhibition of 5-LOX in A23187-stimulated human blood PMNL assessed as remaining activity by measuring lipoxygenase products formation at 10 uM in presence of arachidonic acid pre-incubated for 15 mins followed by stimulation with A23187 for 10 mins by RP-HPLC based cell based assay; in short: as §1
[10] = target: T1, Polyunsaturated fatty acid 5-lipoxygenase (Homo sapiens); assay: Inhibition of 5-LOX in A23187-stimulated human blood PMNL assessed as remaining activity by measuring lipoxygenase products formation at 10 uM pre-incubated for 15 mins followed by stimulation with A23187 for 10 mins by RP-HPLC based cell based assay; in short: as §1
[11] = species on record: Homo sapiens; assay: Selectivity index, ratio of inhibition for […] in human blood PMNL to IC50 for 5-LOX in human blood PMNL
[12] = species on record: Homo sapiens; assay: Selectivity index, ratio of inhibition for 12-LOX in human blood PMNL to IC50 for 5-LOX in human blood PMNL
[13] = target: T1, Polyunsaturated fatty acid 5-lipoxygenase (Homo sapiens); assay: Inhibition of human recombinant 5-LOX expressed in Escherichia coli BL21 assessed as remaining activity at 10 uM incubated for 10 mins in presence of arachidonic acid by RP-HPLC based cell-free assay; in short: as §3

CCCCCCCCCCCC1=C(O)C(=O)C=C(O)C1=O [EMBELIN]
Ratio IC50 [1]: 13 | pIC50 [2]: 5.46 | pIC50 [3]: 6.10 | pIC50 [4]: 5.77 | Activity [5]: 74.9% | pIC50 [6]: 7.22 | pIC50 [7]: 7.22 | Activity [8]: 91.5%

CC(C)=CCC/C(C)=C/CC/C(C)=C/CC1=C(O)C(=O)C=C(O)C1=O
pIC50 [2]: < 5.00 | Activity [9]: 66.6% | pIC50 [4]: < 5.00 | Activity [10]: 85.8% | Activity [5]: 78.3% | pIC50 [6]: 5.60 | Activity [8]: 95.2%

CCCCCCCCCCC1=C(OC)C(OC)=CC(=O)C1=O
pIC50 [2]: 7.15 | pIC50 [4]: 7.40 | Selectivity Index [11]: > 66 | Selectivity Index [12]: > 66 | Activity [5]: 133% | pIC50 [6]: 6.89 | Activity [8]: 148%

CC(C)=CCC/C(C)=C/CC1=C(O)C(=O)C=C(O)C1=O
pIC50 [2]: < 5.00 | Activity [9]: 81.9% | pIC50 [4]: < 5.00 | Activity [10]: 114% | Activity [5]: 80.5% | pIC50 [6]: 5.74 | Activity [8]: 92%

CCCCCCCCCCCCCC1=C(OC)C(OC)=CC(=O)C1=O
pIC50 [2]: 7.30 | pIC50 [4]: 6.92 | Selectivity Index [11]: > 66 | Selectivity Index [12]: > 66 | Activity [5]: 78.5% | pIC50 [6]: 7.10 | Activity [8]: 137%

CCCCCCCCC1=C(O)C(=O)C=C(O)C1=O
pIC50 [2]: < 5.00 | Activity [9]: 80.1% | pIC50 [4]: < 5.00 | Activity [10]: 53.5% | Activity [5]: 75.7% | pIC50 [6]: 6.42 | Activity [8]: 88.9%

CCCCCCCCCCCCCCCCC1=C(OC)C(=O)C=C(OC)C1=O
pIC50 [2]: 5.46 | pIC50 [4]: < 5.00 | Activity [10]: 80.1% | Activity [5]: 121% | pIC50 [6]: 5.80 | Activity [8]: 97.8%

CCCCCCCCCCCCCCCCC1=C(O)C(=O)C=C(OC)C1=O
Activity [13]: 60.1% | pIC50 [2]: 5.96 | pIC50 [4]: 6.00 | Activity [5]: 138% | pIC50 [6]: < 5.00 | Activity [8]: 119%

CCCCCCC1=C(O)C(=O)C=C(O)C1=O
pIC50 [2]: < 5.00 | Activity [9]: 79.9% | pIC50 [4]: < 5.00 | Activity [10]: 134% | Activity [5]: 105% | pIC50 [6]: 5.40 | Activity [8]: 89.8%

CCCCC1=C(O)C(=O)C=C(OC)C1=O
Activity [13]: 70.5% | pIC50 [2]: < 5.00 | Activity [9]: 95.7% | pIC50 [4]: < 5.00 | Activity [10]: 86% | Activity [5]: 91.2% | pIC50 [6]: < 5.00 | Activity [8]: 112%

CCCCC1=C(OC)C(OC)=CC(=O)C1=O
Activity [13]: 82.9% | pIC50 [2]: 5.29 | pIC50 [4]: 5.66 | Activity [5]: 85.8% | pIC50 [6]: < 5.00 | Activity [8]: 129%

COC1=CC(=O)C(O)=C(C/C=C(\C)CCC=C(C)C)C1=O
Activity [13]: 73.6% | pIC50 [2]: < 5.00 | Activity [9]: 65.9% | pIC50 [4]: 5.39 | Activity [5]: 101% | pIC50 [6]: < 5.00 | Activity [8]: 112%

CCCCCCCCCCCCCCCCC1=C(O)C(=O)C=C(O)C1=O
pIC50 [2]: < 5.00 | Activity [9]: 80.5% | pIC50 [4]: < 5.00 | Activity [10]: 88% | Activity [5]: 117% | pIC50 [6]: 6.72 | Activity [8]: 105%

CCCCCCCCCCCC1=C(OC)C(OC)=CC(=O)C1=O
pIC50 [2]: 7.00 | pIC50 [4]: 7.22 | Selectivity Index [11]: > 66 | Selectivity Index [12]: > 66 | Activity [5]: 236% | pIC50 [6]: 7.05 | Activity [8]: 105%

CCCCC1=C(O)C(=O)C=C(O)C1=O
Activity [13]: 65.4% | pIC50 [2]: < 5.00 | Activity [9]: 92.8% | pIC50 [4]: < 5.00 | Activity [10]: 93.5% | Activity [5]: 93.3% | pIC50 [6]: < 5.00 | Activity [8]: 82.3%

CCCCCCCCC1=C(O)C(=O)C=C(OC)C1=O
pIC50 [2]: < 5.00 | Activity [9]: 72.9% | pIC50 [4]: < 5.00 | Activity [10]: 73.5% | Activity [5]: 86.8% | pIC50 [6]: 5.52 | Activity [8]: 105%

CCCCCCCCCCCCCCCC1=C(OC)C(OC)=CC(=O)C1=O
pIC50 [2]: < 5.00 | Activity [9]: 66.8% | pIC50 [4]: < 5.00 | Activity [10]: 57.6% | Activity [5]: 88.9% | pIC50 [6]: 6.21 | Activity [8]: 115%

CCCCCCCCCCCCC1=C(OC)C(OC)=CC(=O)C1=O
pIC50 [2]: 6.82 | pIC50 [4]: 7.54 | Selectivity Index [11]: > 66 | Selectivity Index [12]: > 66 | Activity [5]: 135% | pIC50 [6]: 6.89 | Activity [8]: 133%

CCCCCCC1=C(O)C(=O)C=C(OC)C1=O
Activity [13]: 71.1% | pIC50 [2]: < 5.00 | Activity [9]: 64.1% | pIC50 [4]: < 5.00 | Activity [10]: 68.9% | Activity [5]: 44.5% | pIC50 [6]: < 5.00 | Activity [8]: 65.8%

— ChEMBL document CHEMBL3414543, “Novel series of benzoquinones with high potency against 5-lipoxygenase in human polymorphonuclear leukocytes” (Eur J Med Chem, 2015)
